{"source": "ChEMBL document CHEMBL6096655", "about": "“Discovery of a novel, selective CK2 inhibitor class with an unusual basic scaffold” (Eur J Med Chem, 2025)", "key": {"786-0 [1]": {"system": "786-0", "experiment": "Antiproliferative activity against human 786-0 cells assessed as inhibition of cell growth at 30 uM measured after 3 to 4 days by MTT assay relative to control", "assay_type": "functional", "details": "time 3-4 day", "procedure,_shortened": "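786-O cells (RPMI, 10% FCS) seeded at 5000 per well and left overnight. Compound was added at a single 30 µM concentration in 1% FCS medium (DMSO max. 0.2%). Cells grew 3–4 days at 37 °C, 5% CO₂, with no medium change, and were read by MTT. Percent inhibition is the mean of duplicates that differed by ≤10%.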"}, "786-0 [2]": {"system": "786-0", "experiment": "Antiproliferative activity against human 786-0 cells assessed as inhibition of cell growth measured after 3 to 4 days by MTT assay", "assay_type": "functional", "details": "time 3-4 day", "procedure,_shortened": "(§1)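 786-O or U937 cells grown in RPMI with 2 mM L-glutamine, 1% pen/strep and 10% FCS. Cells were seeded at 5000 per well and left overnight, then switched to 1% FCS medium containing compound or DMSO (max. 0.2% final). Growth ran 3–4 days at 37 °C in 5% CO₂ without medium change, followed by MTT read-out. GI50 is the mean ± SD of at least two independent experiments.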"}, "786-0 [3]": {"system": "786-0", "experiment": "Induction of cell death in human 786-0 cells assessed as cell viability at 5 uM measured after 11 hrs by CellCyteX live-cell microscopy analysis", "assay_type": "functional, cell-based", "procedure,_shortened": "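786-O cells seeded at 3×10³ per well and grown 24 h. Compound was then added in culture medium containing 125 nM Cytotox Green, at 0.2% (v/v) final DMSO, and kept at 37 °C in 5% CO₂. Green fluorescence images of dead cells were taken every 3 h by live-cell microscopy and normalized to the DMSO control. Results are representative of three independent measurements.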"}, "U-937": {"system": "U-937", "experiment": "Antiproliferative activity against human U-937 cells assessed as inhibition of cell growth measured after 3 to 4 days by MTT assay", "assay_type": "functional", "details": "time 3-4 day", "procedure,_shortened": "as §1"}, "[4]": {"experiment": "Upregulation of PARP cleavage in human U-937 cells by measuring signal 1 at 5 uM measured after 48 hrs by immunoblot analysis", "assay_type": "functional", "procedure,_shortened": "(§2)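 U937 cells exposed to compound or DMSO for 48 h, then lysed in Laemmli buffer. Lysates were run on 8–16% gradient SDS-PAGE, semi-dry blotted to PVDF and probed for PARP. Detection used IR-fluorescent secondary antibodies. The cleaved/uncleaved PARP signal ratio was obtained by densitometry. Results are representative of two independent experiments.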"}, "[5]": {"experiment": "Antiproliferative activity against HEK293 cells assessed as inhibition of cell growth measured after 3 to 4 days by MTT assay", "assay_type": "toxicity, cell-based", "details": "human, time 3-4 day", "procedure,_shortened": "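HEK293 cells grown in DMEM with 2 mM L-glutamine, 1% pen/strep and 10% FCS. Cells were seeded at 5000 per well, left overnight, then given medium with 1% FCS plus compound or DMSO (max. 0.2% final). They were grown 3–4 days at 37 °C in 5% CO₂ with no medium change, and growth was read by MTT.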"}, "[6]": {"experiment": "Upregulation of PARP cleavage in human U-937 cells by measuring signal 2 at 2 uM measured after 48 hrs by immunoblot analysis", "assay_type": "functional", "procedure,_shortened": "(§3)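 U937 lymphoma cells grown in RPMI with 2 mM L-glutamine, 1 % pen/strep and 10 % FCS; exposed to compound or DMSO solvent control for 48 h. Total cellular proteins harvested and immunoblotted with an antibody against phosphorylated CK2-substrate motifs and for PARP. Read-out is the densitometric ratio of cleaved to uncleaved PARP signal. Representative of two independent experiments.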"}, "HCT-116": {"system": "HCT-116", "experiment": "Antiproliferative activity against human HCT-116 cells measured after 72 hrs by alamar blue staining based fluorescence assay", "assay_type": "functional"}, "[7]": {"molecular_target": "T1, Casein kinase II subunit alpha (Homo sapiens, UniProt P68400)", "experiment": "Inhibition of CK2alpha (unknown origin)"}, "[8]": {"molecular_target": "T1, Casein kinase II subunit alpha", "experiment": "Inhibition of CK2alpha (unknown origin) assessed as residual activity at 5 uM relative to control"}, "[9]": {"molecular_target": "Eukaryotic translation initiation factor 2 subunit 2 (Homo sapiens) (UniProt P20042)", "sequence (P20042 whole entry)": "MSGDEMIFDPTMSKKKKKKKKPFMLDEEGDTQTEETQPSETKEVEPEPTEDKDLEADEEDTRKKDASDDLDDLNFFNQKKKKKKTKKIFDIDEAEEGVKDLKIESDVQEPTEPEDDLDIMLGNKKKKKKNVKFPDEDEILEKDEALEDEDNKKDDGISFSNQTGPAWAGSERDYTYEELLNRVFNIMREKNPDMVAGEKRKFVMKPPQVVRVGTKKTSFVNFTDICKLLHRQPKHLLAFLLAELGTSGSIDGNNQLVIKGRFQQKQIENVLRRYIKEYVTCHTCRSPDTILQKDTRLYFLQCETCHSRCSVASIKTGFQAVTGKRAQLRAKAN", "experiment": "Inhibition of eIF2beta phosphorylation in human 786-O cells at 10 uM measured after 48 hrs by immunoblot analysis relative to control"}, "[10]": {"experiment": "Upregulation of PARP cleavage in human U-937 cells by measuring signal 2 at 5 uM measured after 48 hrs by immunoblot analysis", "assay_type": "functional", "procedure,_shortened": "as §3"}, "[11]": {"molecular_target": "T2, Hsp90 co-chaperone Cdc37 (Homo sapiens) (UniProt Q16543)", "T2 sequence (whole entry)": "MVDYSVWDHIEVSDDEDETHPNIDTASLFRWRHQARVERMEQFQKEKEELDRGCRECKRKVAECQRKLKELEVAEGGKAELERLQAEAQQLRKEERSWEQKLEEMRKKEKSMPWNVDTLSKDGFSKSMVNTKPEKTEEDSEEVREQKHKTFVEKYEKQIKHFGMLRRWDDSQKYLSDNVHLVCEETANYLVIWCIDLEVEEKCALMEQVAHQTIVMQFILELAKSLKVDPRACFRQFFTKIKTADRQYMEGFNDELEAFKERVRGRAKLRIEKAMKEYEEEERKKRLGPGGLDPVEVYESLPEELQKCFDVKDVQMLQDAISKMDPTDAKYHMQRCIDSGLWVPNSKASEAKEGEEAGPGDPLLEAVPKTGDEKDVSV", "experiment": "Inhibition of CDC37 phosphorylation in human 786-O cells at 10 uM measured after 48 hrs by immunoblot analysis relative to control"}, "[12]": {"molecular_target": "Signal transducer and activator of transcription 3 (Homo sapiens) (UniProt P40763)", "sequence (P40763 whole entry)": "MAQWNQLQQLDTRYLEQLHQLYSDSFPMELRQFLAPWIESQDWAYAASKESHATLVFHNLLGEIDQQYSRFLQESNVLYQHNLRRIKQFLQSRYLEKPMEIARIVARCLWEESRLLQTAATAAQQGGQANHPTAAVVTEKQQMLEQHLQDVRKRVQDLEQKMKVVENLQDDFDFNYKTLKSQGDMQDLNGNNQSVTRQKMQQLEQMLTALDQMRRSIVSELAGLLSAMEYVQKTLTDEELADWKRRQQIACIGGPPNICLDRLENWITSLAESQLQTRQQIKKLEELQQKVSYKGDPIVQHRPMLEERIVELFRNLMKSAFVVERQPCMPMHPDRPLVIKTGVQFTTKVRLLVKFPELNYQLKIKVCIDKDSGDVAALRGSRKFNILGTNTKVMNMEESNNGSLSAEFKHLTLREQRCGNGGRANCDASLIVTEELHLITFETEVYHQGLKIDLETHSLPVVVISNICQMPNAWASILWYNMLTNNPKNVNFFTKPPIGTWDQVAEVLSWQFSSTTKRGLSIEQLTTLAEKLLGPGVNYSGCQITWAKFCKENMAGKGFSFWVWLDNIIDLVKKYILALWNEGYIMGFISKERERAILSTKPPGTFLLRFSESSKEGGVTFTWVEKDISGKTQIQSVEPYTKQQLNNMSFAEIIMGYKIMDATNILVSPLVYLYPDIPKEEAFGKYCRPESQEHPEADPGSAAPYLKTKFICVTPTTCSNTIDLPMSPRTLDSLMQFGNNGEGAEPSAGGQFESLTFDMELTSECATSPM", "experiment": "Inhibition of STAT3 phosphorylation in human 786-O cells at 10 uM measured after 48 hrs by immunoblot analysis relative to control"}, "[13]": {"experiment": "Upregulation of PARP cleavage in human U-937 cells by measuring signal 2 at 10 uM measured after 48 hrs by immunoblot analysis", "assay_type": "functional", "procedure,_shortened": "as §2"}, "[14]": {"experiment": "Upregulation of PARP cleavage in human U-937 cells by measuring signal 1 at 2 uM measured after 48 hrs by immunoblot analysis", "assay_type": "functional", "procedure,_shortened": "as §2"}}, "note": "The source made the active and inactive calls. No cut-off for these calls is given here."}
{"compound": "Cc1cccc(N2CCN(c3ncnc4sc5c(c34)CCNC5)CC2)c1", "values": [{"measurement": "inhibition at 30 µM", "setting": "786-0 [1]", "result": 47.2, "unit": "%"}]}
{"compound": "COc1cccc(N2CCN(c3ncnc4sc5c(c34)CCNC5)CC2)c1", "values": [{"measurement": "inhibition at 30 µM", "setting": "786-0 [1]", "result": 50.2, "unit": "%"}, {"measurement": "GI50", "setting": "786-0 [2]", "result": 29.5, "unit": "µM"}]}
{"compound": "Fc1ccccc1N1CCN(c2ncnc3sc4c(c23)CCNC4)CC1", "values": [{"measurement": "inhibition at 30 µM", "setting": "786-0 [1]", "result": 35.8, "unit": "%"}]}
{"compound": "COc1ccc(N2CCN(c3ncnc4sc5c(c34)CCNC5)CC2)cc1", "values": [{"measurement": "inhibition at 30 µM", "setting": "786-0 [1]", "result": 27.7, "unit": "%"}]}
{"compound": "COc1ccccc1N1CCN(c2ncnc3sc4c(c23)CCNC4)CC1", "values": [{"measurement": "inhibition at 30 µM", "setting": "786-0 [1]", "result": 36.7, "unit": "%"}]}
{"compound": "Fc1ccc(N2CCN(c3ncnc4sc5c(c34)CCNC5)CC2)cc1", "values": [{"measurement": "inhibition at 30 µM", "setting": "786-0 [1]", "result": 25.3, "unit": "%"}]}
{"compound": "CCC(=O)Nc1cc(Nc2cc(NC3CC3)n3ncc(C#N)c3n2)ccc1C", "values": [{"measurement": "Activity", "setting": "786-0 [3]", "result": "Not active; Compound Showed Poor Efficacy To Induce Cell Death"}, {"measurement": "GI50", "setting": "U-937", "result": 1.8, "unit": "µM"}, {"measurement": "Activity", "setting": "[4]", "result": 91, "unit": "%"}, {"measurement": "GI50", "setting": "[5]", "result": "> 30", "unit": "µM"}, {"measurement": "Activity", "setting": "[6]", "result": 0, "unit": "%"}, {"measurement": "GI50", "setting": "786-0 [2]", "result": 5.7, "unit": "µM"}, {"measurement": "GI50", "setting": "HCT-116", "result": "> 10", "unit": "µM"}]}
{"compound": "Cc1nc2c(Br)c(Br)c(Br)c(Br)c2n1CCCN", "values": [{"measurement": "IC50", "setting": "[7]", "result": 0.15, "unit": "µM"}, {"measurement": "Activity", "setting": "[8]", "result": 23, "unit": "%"}]}
{"compound": "O=C(O)c1ccc2c(c1)nc(Nc1cccc(Cl)c1)c1ccncc12", "note": "[SILMITASERTIB]", "values": [{"measurement": "Activity", "setting": "786-0 [3]", "result": "Not active; Compound Showed Poor Efficacy To Induce Cell Death"}, {"measurement": "inhibition", "setting": "[9]", "result": 96, "unit": "%"}, {"measurement": "GI50", "setting": "U-937", "result": 4, "unit": "µM"}, {"measurement": "Activity", "setting": "[10]", "result": 91, "unit": "%"}, {"measurement": "inhibition", "setting": "[11]", "result": 73, "unit": "%"}, {"measurement": "Activity", "setting": "[4]", "result": 88, "unit": "%"}, {"measurement": "GI50", "setting": "[5]", "result": "> 30", "unit": "µM"}, {"measurement": "inhibition", "setting": "786-0 [1]", "result": "inactive"}, {"measurement": "Activity", "setting": "[6]", "result": 0, "unit": "%"}, {"measurement": "inhibition", "setting": "[12]", "result": 100, "unit": "%"}, {"measurement": "Activity", "setting": "[13]", "result": 39, "unit": "%"}, {"measurement": "GI50", "setting": "786-0 [2]", "result": 5.5, "unit": "µM"}, {"measurement": "Activity", "setting": "[14]", "result": 82, "unit": "%"}]}
{"compound": "Cc1ccc(N2CCN(c3ncnc4sc5c(c34)CCNC5)CC2)cc1", "values": [{"measurement": "inhibition at 30 µM", "setting": "786-0 [1]", "result": 78.2, "unit": "%"}, {"measurement": "GI50", "setting": "786-0 [2]", "result": 14.7, "unit": "µM"}]}
{"compound": "Cc1ccccc1N1CCN(c2ncnc3sc4c(c23)CCNC4)CC1", "values": [{"measurement": "inhibition at 30 µM", "setting": "786-0 [1]", "result": 52.1, "unit": "%"}, {"measurement": "GI50", "setting": "786-0 [2]", "result": 30, "unit": "µM"}]}
{"compound": "Fc1cccc(N2CCN(c3ncnc4sc5c(c34)CCNC5)CC2)c1", "values": [{"measurement": "inhibition at 30 µM", "setting": "786-0 [1]", "result": 74.6, "unit": "%"}, {"measurement": "GI50", "setting": "786-0 [2]", "result": 15, "unit": "µM"}]}
{"compound": "Brc1ccccc1/C=N/Nc1ncnc2sc3c(c12)CCNC3", "values": [{"measurement": "inhibition at 30 µM", "setting": "786-0 [1]", "result": 99.2, "unit": "%"}, {"measurement": "GI50", "setting": "786-0 [2]", "result": 6.6, "unit": "µM"}]}
{"compound": "c1ccc(N2CCN(c3ncnc4sc5c(c34)CCNC5)CC2)cc1", "values": [{"measurement": "inhibition at 30 µM", "setting": "786-0 [1]", "result": 15.9, "unit": "%"}]}
